Screening data: PubChem, The Scripps Research Institute Molecular Screening Center
mABHD4 FP – inhibitors of mouse ABHD4 | Q8VD66 | purified mABHD4, FP-Rh probe fluorescence polarization | inhibition, % at 8.92 µM | 370,000 tested, 0.54% active;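 active = inhibition exceeding the mean over every tested compound plus 3 SD, cut at about 30% in these data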;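 also: 0% = plate median of compound wells and 100% = S159A mutant with DMSO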
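Test system: mABHD4 protein | Buffer or medium: HEPES pH 7.0 buffer, 150 mM NaCl, 0.01% Pluronic F-127 | Probe or stimulus: FP-Rh fluorescent activity-based probe, added after compound pre-incubation | Timing: Pre-incubation 45 min, probe exposure 60 min, at 25 °C | Technique: Fluorescence polarization, excitation 525 nm, emission 598 nm, BODIPY TMR filters | Repeats: Single well per compound (singlicate)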
rCAG RNA binder – r(CAG) repeat RNA binding. TO-PRO-1 dye displacement fluorescence. inhibition, % at 3 µM. 370,000 tested, 1.3% active;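 active = inhibition above the plate cutoff, the mean of all test compounds on that plate plus 3 SD, cut at about 35% in these data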;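 also: 0% = DMSO alone and 100% = 100 µM mitoxantrone as full dye displacement; higher means more dye released from RNA so lower well fluorescence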
PRMT1 FP inh – PRMT1 (human) inhibition, primary screen | inhibition, % at 2.79 µM | 370,000 tested, 1.3% active | Q99873 | recombinant PRMT1, activity-based probe fluorescence polarization;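 active = inhibition above about 21% made by adding two undisclosed values, limit read from the data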
Target sequence (Q99873 whole entry, looked up): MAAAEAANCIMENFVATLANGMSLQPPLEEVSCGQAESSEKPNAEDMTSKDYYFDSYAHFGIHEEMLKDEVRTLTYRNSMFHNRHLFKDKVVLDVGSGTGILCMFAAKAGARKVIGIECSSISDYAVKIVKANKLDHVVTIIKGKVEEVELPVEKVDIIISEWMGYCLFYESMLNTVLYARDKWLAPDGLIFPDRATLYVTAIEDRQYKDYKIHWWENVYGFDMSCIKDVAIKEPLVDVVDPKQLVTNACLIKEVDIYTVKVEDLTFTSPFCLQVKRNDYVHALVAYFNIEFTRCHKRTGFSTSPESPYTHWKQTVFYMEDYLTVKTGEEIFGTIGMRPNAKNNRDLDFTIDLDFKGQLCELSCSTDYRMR
TCR CD3 inh – inhibitors of human TCR-CD3 interaction. 360,000 tested, 0.37% active. TAMRA-labeled TCR probe fluorescence, biochemical. inhibition, % at 9.4 µM; in the data active = inhibition above about 19%;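 also: recombinant mutant TCR 2C K166C tagged with TAMRA read by polarization; 0% = receptor in buffer alone and 100% = receptor with positive control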
SIAE inh – human SIAE inhibition, primary screen. Q9HAT2. SIAE FP-Rh probe binding, fluorescence polarization. inhibition, % at 9.66 µM. 370,000 tested, 0.69% active. AID 1053197;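 active = inhibition above a cutoff: mean of compounds within the control limits plus 3 SD of those, cut at about 17% in these data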;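 also: 0% = plate median of compound wells and 100% = probe without SIAE protein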
Numbers without * were called inactive; nt = no result shown. Compounds with a hit are over-represented: about 3.3% of the library has one in this group of screens.

SMILES	mABHD4 FP	rCAG RNA binder	PRMT1 FP inh	TCR CD3 inh	SIAE inh
Oc1c(Br)cc(Br)c2cccnc12	28	15	0	-6	27*
CC(=O)Nc1sc(N/N=C\c2cccc(Cl)c2)nc1-c1cccs1	-9	14	11	-9	2
CCCCNC(=O)C[C@@H]1C(=O)N(Cc2ccc(OC)cc2)/C2=C/CCCCC[C@@]21C(=O)OCC	-3	1	-3	nt	-3
O=C(NCc1cccs1)O[C@H]1CC[C@@]23CCCN2C(=O)CCC[C@H]3C1	0	nt	0	nt	2
O=C(O)c1ccc(-c2ccc(/C=N/Nc3ccc([N+](=O)[O-])cc3)o2)cc1	32*	25	-6	-4	-13
C=CCn1c(SCC(C)=O)nc2sc3c(c2c1=O)CCC3	-9	-5	-2	2	3
O=C(OCCCCSc1nnc(-c2cccc3ccccc23)o1)c1ccc(F)cc1	-5	nt	-2	nt	-3
NC(=O)c1ncn([C@@H]2O[C@H](C(=O)Nc3ccc(Oc4ccccc4)nc3)[C@@H](O)[C@H]2O)n1	-8	0	5	0	12
CSc1ccc(SC2CN(Cc3ccc(C)cc3)S(=O)(=O)C2)cc1 (stereo unspecified)	0	3	0	0	-1
O=C(c1ccc(F)cc1F)N1CCC(Oc2cccnc2)CC1	-1	0	-8	nt	-2
COc1ccc(C(c2c(O)ccc3ccccc23)N2CCOCC2)c(OC)c1 (stereo unspecified)	-30	9	67*	6	-14
Cc1cc(C)c2c(c1)NC(C(=O)O)C1CC=CC21 (stereo unspecified)	56*	58*	32*	29*	20*
O=C(NCc1ccc(C(=O)NC2CCCC2)cc1)c1cccc(Br)c1	-7	2	-1	nt	-6
Cc1[nH][nH]c(=O)c1C(c1ccc(-c2ccc(F)cc2)o1)c1c(C)[nH][nH]c1=O	5	14	22*	-4	4
C=CCN1C(=O)[C@@H](CC(=O)NCC23CC4CC(CC(C4)C2)C3)[C@]2(C(=O)OCC)CCCCC/C=C/12	5	8	8	nt	3
O=C1CCN2C=Nc3cccc4ccc1c2c34	13	-426	124*	1	4
CCC1=C/C(=C/c2sc3ccccc3[n+]2CC)CC(C)(C)C1	11	0	37*	-5	0
CCCCc1cc(=O)oc2cc(C)cc(OCC(=O)NC(Cc3ccc(Cl)cc3)C(=O)O)c12 (stereo unspecified)	-5	40*	-2	5	-1
C=CCN1[C@H](C)COc2cccc(F)c2S1(=O)=O	-11	2	4	nt	-1
Nc1nonc1-n1nnc(C(=O)N/N=C/c2cccnc2)c1CSC1=NCCS1	6	2	47*	2	-1
CC(=O)NC(Cc1ccc2c(c1)OCO2)C(=O)N1CCCN(C(C)=O)CC1 (stereo unspecified)	1	1	6	nt	1
CCOC(=O)C(NC(=O)CCl)(Nc1sc(C)c(CC)c1C#N)C(F)(F)F (stereo unspecified)	-1	-2	22*	2	11
CC(C)Oc1ccc(S(=O)(=O)N2CCCCCC2)c2ccccc12	9	1	3	nt	10
Cc1cccc(N2CCN(C(C(=O)NCc3ccccc3)c3ccc(F)cc3)CC2)c1C (stereo unspecified)	2	3	0	-1	-3
CCOC(=O)COc1ccc(Br)cc1/C=C/c1[nH]c(=O)[nH]c(=O)c1[N+](=O)[O-]	-4	77*	5	-1	-12
SMILES	mABHD4 FP	rCAG RNA binder	PRMT1 FP inh	TCR CD3 inh	SIAE inh
O=C(CCCCn1c(=O)[nH]c2ccsc2c1=O)NCc1cccnc1	-4	-2	-3	-7	20*
CC1=Nc2ccccc2/C1=C/c1sc(=S)n(-c2cccc(C(=O)O)c2)c1O	5	72*	-21	-7	-20
Oc1cc(NCCN2CCOCC2)cc2cccnc12	16	-5	21*	11	6
CC1CCCCC1NC(=O)COC(=O)c1c2c(nc3ccccc13)/C(=C\c1ccco1)CC2 (stereo unspecified)	33*	54*	14	6	12
COc1ccc(OC)c(NC(=O)CSc2nc3[nH]c(=O)[nH]c(=O)c3s2)c1	10	37*	19	5	-31
O=S(=O)(Nc1nc2ccccc2s1)c1ccc(Cl)s1	-28	44*	-3	10	2
COc1ccc(/C=C2/SC(=O)N(CCC(=O)Nc3ccccc3)C2=O)cc1OC	0	2	0	1	6
Cc1[nH]c2ccccc2c1C(C#N)(C#N)C1C(=O)c2ccccc2C1=O	39*	20	1	-1	8
COc1ccccc1N1C(=O)C=C(Sc2nc(C)cc(C)n2)C1=O	-9	16	24*	-11	-5
CS(=O)(=O)N[C@@H]1C[C@@H]2O[C@H](CO)CC[C@@H]2O[C@@H]1CCc1ccc(/C=C/c2ccccc2)cc1	-7	3	-2	nt	-2
S=c1[nH]nc(-c2ccc3ccccc3n2)n1-c1ccc2ncccc2c1	12	14	21*	-1	-4
Cc1cccc(C)c1N1C(=O)CC(Sc2ccccc2N)C1=O (stereo unspecified)	3	6	16	-4	-4
O=C1/C(=C\c2ccco2)CCC/C1=C\c1ccco1	-5	18	22*	1	1
O=C(COc1cccnc1[N+](=O)[O-])c1ccc(Cl)s1	27	34	52*	10	4
CC(C)CC(=O)Nc1nc2ccc(S(C)(=O)=O)cc2s1	-14	0	23*	-6	-4
COc1ccc(C2=NN(c3nc(-c4ccccc4)c(CC(=O)O)s3)C(c3ccco3)C2)cc1 (stereo unspecified)	-8	46*	22*	-4	-25
O=C(N[C@H](C(=O)N1CCC[C@H]1C(=O)NCCc1ccccc1Cl)C1CCCCC1)c1ccccc1	-7	-1	-4	-3	-5
Cc1cc(-c2nnc(SCC(=O)NC3CC3)n2C(C)C)cs1	4	-1	-1	-5	2
Cc1cnc(C2OCCO2)c2cccc(N)c12	27	7	4	3	-12
CC(=O)CC[C@@H]1CC[C@]2(CCCN(S(=O)(=O)C3CCCCC3)C2)O1	2	6	5	nt	0
O=C(O)c1ccc(S(=O)(=O)Nc2ccc(O)c(Sc3nc4ccccc4s3)c2)cc1	12	30	22*	5	-10
CC1(C)CC(=O)N(CC(=O)N2CCN(Cc3ccccc3)CC2)c2ccccc2S1(=O)=O	2	1	3	nt	7
O=C(c1ccccc1)C(Sc1ncn[nH]1)c1ccccc1 (stereo unspecified)	1	1	23*	-6	9
O=[N+]([O-])c1ccc2c(c1)-c1ccccc1C2O (stereo unspecified)	5	5	36*	1	6
Cc1ccc(NC(=O)c2ccc(CS(=O)(=O)Cc3ccccc3C)o2)c(C)c1	-4	5	2	nt	-1
